In ChEMBL document CHEMBL5506039, “Discovery and Optimization of Tambjamines as a Novel Class of Antileishmanial Agents” (J Med Chem, 2024):

Tests used:
[1] = Cytotoxicity against mouse J774.A1 cells assessed as cell survival at 0.1 uM measured after 96 hrs by SYBR Green II dye based analysis relative to control; assay type: toxicity; details: read-out: Survival
How it was run: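 Uninfected J774A.1 mouse macrophages were plated at 1 × 10⁴ cells/well in DMEM with 10% heat-inactivated FBS and left 3 h at 37 °C to reattach. Compounds were added from DMSO, and analogues were screened at 0.1 μM. After 96 h at 37 °C in 5% CO₂, medium was removed. SYBR Green II (1:1000 in 1% Triton/PBS) was added for 1 h in the dark at room temperature, and fluorescence was read at Ex 485/Em 535 as a DNA-content measure of viability.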

Leishmania mexicana [2] = test: Antileishmanial activity against Leishmania mexicana MNYC/BZ/62/M379 amastigotes expressing red-shifted firefly luciferase from integrated ribosomal (28S) RNA locus infected in mouse J774.A1 cells assessed as parasite survival at 0.1 uM measured after 96 hrs by luminescence based analysis relative to control; assay type: functional; details: MNYC/BZ/62/M379, J774.A1
[3] = Metabolic stability in pre-warmed pooled mouse liver microsomes assessed as half life at 1 uM measured upto 60 mins by LC-MS analysis; assay type: ADME, Microsome
How it was run: (§1)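 Compound at 1 μM final with 0.5 mg/mL pooled human or mouse liver microsomes, 1.3 mM NADP and 3.3 mM MgCl₂ in 100 mM potassium phosphate, pH 7.4. Reaction started with 1 U/mL G6PD at 37 °C with shaking.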

Leishmania mexicana [4] = test: Antileishmanial activity against Leishmania mexicana MNYC/BZ/62/M379 amastigotes expressing red-shifted firefly luciferase from integrated ribosomal (28S) RNA locus infected in mouse J774.A1 cells assessed as reduction in parasite survival measured after 96 hrs by luminescence based analysis; assay type: functional, organism-based; details: MNYC/BZ/62/M379, J774.A1, 96 h
How it was run: (§2)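 J774A.1 macrophages infected with stationary-phase luciferase-expressing promastigotes at 10:1 parasites:macrophage, overnight at 37 °C, 5% CO₂. Non-internalized parasites washed off and 1 × 10⁴ cells/well replated in MEM/10% HI-FBS. Compounds in DMSO added as serial 3-fold dilutions (typically 10 μM–1 nM) for 96 h. Luciferase luminescence read; EC50 from log-transformed sigmoidal variable-slope fit. Mean ± SD of ≥2 independent experiments.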

[5] = Therapeutic index, ratio of EC50 for mouse J774.A1 cells to EC50 for antileishmanial activity against Leishmania mexicana MNYC/BZ/62/M379 amastigotes expressing red-shifted firefly luciferase from integrated ribosomal (28S) RNA locus infected in mouse J774.A1 cells; assay type: toxicity, cell-based; details: read-out: TI
[6] = Cytotoxicity against mouse J774.A1 cells assessed as reduction in cell survival measured after 96 hrs by SYBR Green II dye based analysis; assay type: toxicity
How it was run: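 Uninfected J774A.1 macrophages, 1 × 10⁴ cells/well in DMEM/10% HI-FBS, reattached 3 h, then exposed to compounds for 96 h. DNA content read after lysis with SYBR Green II (1:1000 in 1% Triton/PBS), 1 h dark at room temperature, fluorescence Ex 485/Em 535.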

[7] = Metabolic stability in pre-warmed pooled human liver microsomes assessed as half life at 1 uM measured upto 60 mins by LC-MS analysis; assay type: ADME, Microsome; how it was run: as §1
Leishmania donovani = test: Antileishmanial activity against Leishmania donovani amastigotes expressing red-shifted firefly luciferase from integrated ribosomal (28S) RNA locus infected in mouse J774.A1 cells assessed as reduction in parasite growth measured after 96 hrs by luminescence based analysis; assay type: functional, organism-based; details: J774.A1, 96 h; how it was run: as §2
HepG2 = test: Cytotoxicity against human HepG2 cells assessed as inhibition of cell growth incubated for 48 hrs by MTT assay; assay type: toxicity, cell-based
How it was run: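 HepG2 cells, 2.5 × 10⁴/well in supplemented complete MEM, settled overnight at 37 °C, 5% CO₂. Compounds given as 11 duplicate 1.6-fold dilutions, 10 to 0.15 μg/mL, for 48 h. MTT added for 1 h in the dark at room temperature, formazan dissolved in acidified isopropanol, absorbance read. Triplicate runs; IC50 by sigmoidal variable-slope regression.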

[8] = Therapeutic index, ratio of IC50 for human HepG2 cells to EC50 for antileishmanial activity against Leishmania donovani amastigotes expressing red-shifted firefly luciferase from integrated ribosomal (28S) RNA locus infected in mouse J774.A1 cells; assay type: toxicity, cell-based; details: read-out: TI
How it was run: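 TI computed as HepG2 IC50 divided by L. donovani EC50. HepG2: MTT assay with 48 h exposure to 10–0.15 μg/mL (1.6-fold dilutions), triplicates, sigmoidal variable-slope fit. Amastigotes: J774A.1 macrophages infected with RS-luciferase promastigotes at 10:1, washed after 24 h, then 96 h compound exposure (3-fold dilutions, 10 μM–1 nM) in MEM/10% HI-FBS at 37 °C, 5% CO₂; luciferase readout.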

SMILES	viability at 96 h, 0.1 µM [1]	survival at 0.1 µM (Leishmania mexicana [2])	half-life at 1 µM [3]	EC50 (Leishmania mexicana [4])	selectivity ratio [5]	EC50 at 96 h [6]	half-life at 1 µM [7]	EC50 (Leishmania donovani)	IC50 (HepG2)	selectivity ratio [8]
COC1=CC(c2ccc[nH]2)=N/C1=C\Nc1ccc(C)cc1.Cl	50.8%	5.49%	28.9 min	41 nM	4.2	171 nM	30 min			
COC1=CC(c2ccc(Cc3ccc(OC)cc3)[nH]2)=N/C1=C\NC12CC3CC(CC(C3)C1)C2.Cl	59.6%	-0.05%	> 60 min	11.3 nM	> 88	> 1000 nM	> 60 min			
COC1=CC(c2ccc[nH]2)=N/C1=C\Nc1ccccc1	72.8%	14.3%		73 nM	14	1040 nM		226 nM		
COC1=CC(c2ccc[nH]2)=N/C1=C\Nc1ccc(Oc2ccc(OC)cc2)cc1	50.2%	8.65%	30.1 min	66 nM	> 15	> 1000 nM	> 60 min			
COC1=CC(c2ccc[nH]2)=N/C1=C\Nc1ccc(Oc2ccc(C)cc2)cc1	69.8%	26%	46.9 min	93 nM	29	2740 nM	> 60 min	285 nM	1730 nM	6
Cl.FC(F)(F)Oc1ccc(OC2=CC(c3ccc[nH]3)=N/C2=C\NC23CC4CC(CC(C4)C2)C3)cc1	80.7%	35.7%	> 60 min	41 nM	8.6	353 nM	> 60 min			
COC1=CC(c2ccc(-c3ccc(OC)cc3)[nH]2)=N/C1=C\NC1CCCCCC1.Cl	77.3%	-0.02%	> 60 min	18.8 nM	24	450 nM	> 60 min			
CC1=C/C(=C\NC23CC4CC(CC(C4)C2)C3)N=C1c1ccc[nH]1.Cl	86.9%	15.4%		48 nM	24	1130 nM	> 60 min	100 nM		300
CCCCCCN/C=C1\N=C(c2ccc[nH]2)C=C1OC.Cl	127%	11.1%		52.5 nM	> 19	> 1000 nM	17.1 min	118 nM	26700 nM	226
Cc1ccc(Oc2ccc(N/C=C3\N=C(c4ccc[nH]4)C4=C3CCCC4)cc2)cc1.Cl	58.2%	102%	> 60 min				> 60 min			
CCc1c[nH]c(C2=N/C(=C\NC3CCCCCC3)C(C)=C2C)c1.Cl	63.3%	23.8%	11 min	117 nM	11	1330 nM	> 60 min			
CCc1c(C)[nH]c(C2=N/C(=C\NC34CC5CC(CC(C5)C3)C4)C(C)=C2C)c1C.Cl	63.5%	10.7%	29 min	54 nM	12	675 nM	> 60 min	81.2 nM	21300 nM	263
C(/NCC1CCCCCC1)=C1/N=C(c2ccc[nH]2)C2=C1CCCC2.Cl	75%	16.1%	> 60 min				> 60 min			
COC1=CC(c2ccc[nH]2)=N/C1=C\N[C@H]1CC[C@H](C)CC1.Cl	66.6%	12.4%		40 nM	17	696 nM	17.3 min	122 nM	3420 nM	28
CCC1=C/C(=C\NC23CC4CC(CC(C4)C2)C3)N=C1c1ccc[nH]1	50%	11.3%		37.5 nM	24	884 nM		90.5 nM		168
COc1ccc(Oc2ccc(N/C=C3\N=C(c4ccc[nH]4)C4=C3CCCC4)cc2)cc1.Cl	62.5%	89.8%	> 60 min				> 60 min			
Cl.Fc1cc(F)cc(OC2=CC(c3ccc[nH]3)=N/C2=C\NC23CC4CC(CC(C4)C2)C3)c1	59.3%	27.3%	> 60 min	79 nM	8.6	680 nM	> 60 min	184 nM	59400 nM	323
COC1=CC(c2ccc[nH]2)=N/C1=C\Nc1ccc2c(c1)OCCO2.Cl	77.3%	9.03%	15.8 min	32 nM	> 31	> 1000 nM	> 60 min			
Cl.Clc1ccc(OC2=CC(c3ccc[nH]3)=N/C2=C\NC23CC4CC(CC(C4)C2)C3)cc1	67.1%	7.16%	> 60 min	38.3 nM	15	567 nM	> 60 min	181 nM	14500 nM	80
COC1=CC(c2ccc[nH]2)=N/C1=C\N[C@H]1CC[C@H](NC(=O)OC(C)(C)C)CC1	51.1%	28.3%	9.71 min	87.7 nM	34	2990 nM	8.45 min			
COC1=CC(c2ccc[nH]2)=N/C1=C\Nc1cccc(Cl)c1.Cl	65.3%	13.6%		91.5 nM	6.2	570 nM	> 60 min			
COC1=CC(c2ccc[nH]2)=N/C1=C\N[C@H]1CC[C@H](C(F)(F)F)CC1.Cl	74.4%	9.48%		46.7 nM	24	1100 nM	13 min	198 nM	5120 nM	26
COC1=CC(c2ccc[nH]2)=N/C1=C\NCC1CCCCCC1.Cl	72.2%	5.3%		48.5 nM	> 21	> 1000 nM	18.6 min	88 nM	6060 nM	69
C(/NC1CCCCCC1)=C1/N=C(c2ccc[nH]2)C2=C1CCCC2.Cl	80%	24.7%		74 nM	3.4	252 nM	> 60 min	101 nM	6200 nM	61
COC1=CC(c2ccc[nH]2)=N/C1=C\Nc1cccc(OC(F)(F)F)c1.Cl	83.7%	11.4%	15.8 min	54 nM	14	760 nM	> 60 min			
